Assay results published in ChEMBL document CHEMBL2203283, “Novel coumarin derivatives bearing N-benzyl pyridinium moiety: potent and dual binding site acetylcholinesterase inhibitors” (Bioorg Med Chem, 2012).
In brackets after ≈: the same amount, converted by molar mass.

How the values were obtained:
[1] = Antioxidant activity of compound assessed as ferric reducing antioxidant power; assay type: functional
How it was run: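 Modified FRAP assay. Reagent mixed from 300 mM acetate buffer pH 3.6, 10 mM TPTZ in 40 mM HCl, and 20 mM ferric chloride hexahydrate solution. Ascorbic acid and BHT served as references.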

[2] = Selectivity ratio of IC50 for equine serum BuChE to IC50 for electric eel AChE
How it was run: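 Ellman assay with electric eel AChE and equine serum BuChE, run by the same method. Compounds are diluted in 0.1 M phosphate buffer, pH 8.0, and preincubated 15 min at 25 °C. Substrate is acetylthiocholine iodide with DTNB, read as absorbance rate at 412 nm over 6 min. Five concentrations are tested in triplicate, with IC50 taken graphically. Ratio = IC50(BuChE)/IC50(AChE).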

[3] = tested on: Radical scavenging activity; experiment: Antioxidant activity of compound assessed as DPPH radical scavenging activity; assay type: functional
How it was run: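 DPPH radical scavenging: compounds at five concentrations across a 0–25 range in methanol, mixed with 0.3 mM DPPH ethanol solution and left 30 min in the dark at room temperature. Absorbance read at 518 nm, with a compound-plus-methanol reading blank and a DPPH-plus-methanol negative control. % inhibition = [(A_B−A_A)/A_B]×100; IC50 calculated; ascorbic acid as reference.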

Cholinesterase = Cholinesterase (Equus caballus, UniProt P81908); experiment: Inhibition of equine serum BuChE using acetylthiocholine iodide as substrate by Ellman's method
Acetylcholinesterase = Acetylcholinesterase (Electrophorus electricus, UniProt O42275); experiment: Inhibition of electric eel AChE using acetylthiocholine iodide as substrate by Ellman's method
Chain of Acetylcholinesterase (O42275 whole entry): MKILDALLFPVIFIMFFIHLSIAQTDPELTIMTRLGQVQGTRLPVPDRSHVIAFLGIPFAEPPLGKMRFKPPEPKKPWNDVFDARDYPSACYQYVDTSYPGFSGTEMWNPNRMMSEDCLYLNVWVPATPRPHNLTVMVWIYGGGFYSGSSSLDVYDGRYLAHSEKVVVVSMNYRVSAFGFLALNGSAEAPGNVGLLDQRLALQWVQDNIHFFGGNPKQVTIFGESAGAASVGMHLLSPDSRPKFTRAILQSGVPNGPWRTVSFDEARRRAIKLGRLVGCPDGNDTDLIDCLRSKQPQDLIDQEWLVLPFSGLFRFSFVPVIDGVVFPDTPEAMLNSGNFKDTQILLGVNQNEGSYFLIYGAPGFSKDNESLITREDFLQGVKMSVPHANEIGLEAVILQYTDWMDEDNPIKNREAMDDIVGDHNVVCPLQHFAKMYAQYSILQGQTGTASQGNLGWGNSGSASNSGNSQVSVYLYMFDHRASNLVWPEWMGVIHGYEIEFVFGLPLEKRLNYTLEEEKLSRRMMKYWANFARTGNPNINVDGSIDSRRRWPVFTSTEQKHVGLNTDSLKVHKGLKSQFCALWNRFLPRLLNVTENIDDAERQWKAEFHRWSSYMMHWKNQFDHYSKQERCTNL

Chain of Cholinesterase (P81908 whole entry): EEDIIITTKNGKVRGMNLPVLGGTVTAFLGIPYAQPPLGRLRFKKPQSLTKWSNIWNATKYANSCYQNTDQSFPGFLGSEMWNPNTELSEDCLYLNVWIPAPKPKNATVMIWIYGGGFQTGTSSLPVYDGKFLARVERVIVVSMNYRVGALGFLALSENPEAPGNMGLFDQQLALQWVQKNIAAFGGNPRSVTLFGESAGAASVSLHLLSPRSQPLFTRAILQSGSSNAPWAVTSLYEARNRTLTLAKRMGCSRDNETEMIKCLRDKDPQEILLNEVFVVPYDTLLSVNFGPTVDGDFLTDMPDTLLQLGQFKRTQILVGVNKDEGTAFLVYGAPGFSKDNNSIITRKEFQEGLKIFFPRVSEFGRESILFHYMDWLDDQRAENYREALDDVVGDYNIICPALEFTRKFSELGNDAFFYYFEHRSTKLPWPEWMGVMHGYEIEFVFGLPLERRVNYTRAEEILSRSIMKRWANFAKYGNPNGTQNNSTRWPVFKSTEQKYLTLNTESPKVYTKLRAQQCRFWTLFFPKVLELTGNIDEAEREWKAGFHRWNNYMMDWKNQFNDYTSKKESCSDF

SMILES | Activity [1] | Ratio IC50 [2] | IC50 [3] | IC50 (Cholinesterase) | IC50 (Acetylcholinesterase)
O=C(/C=C/c1cc[n+](Cc2ccc(F)cc2)cc1)c1cc2cc(Br)ccc2oc1=O.[Cl-] | < 150 | 1070 | > 25 µg/mL | 494 nM | 0.46 nM
COc1ccc(C[n+]2ccc(/C=C/C(=O)c3cc4cccc(OC)c4oc3=O)cc2)cc1.[Cl-] | < 150 | 0.7 | > 25 µg/mL | 971 nM | 1470 nM
O=C(/C=C/c1cc[n+](Cc2ccc(F)cc2)cc1)c1cc2ccccc2oc1=O.[Cl-] | < 150 | 1.2 | > 25 µg/mL | 910 nM | 760 nM
COc1cccc2cc(C(=O)/C=C/c3cc[n+](Cc4cccc(Cl)c4Cl)cc3)c(=O)oc12.[Cl-] | < 150 | 57 | > 25 µg/mL | 6800 nM | 120 nM
O=C1O[C@H]([C@@H](O)CO)C(O)=C1O [ASCORBIC ACID] | 1890 |  | 3.6 µg/mL (≈ 20.4 µM) |  | 
COc1cccc2cc(C(=O)/C=C/c3cc[n+](Cc4cccc(F)c4)cc3)c(=O)oc12.[Cl-] | < 150 | 4470 | > 25 µg/mL | 2100 nM | 0.47 nM
COc1cccc2cc(C(=O)/C=C/c3cc[n+](Cc4cccc(C)c4)cc3)c(=O)oc12.[Cl-] | < 150 | 14 | > 25 µg/mL | 11200 nM | 800 nM
COc1cccc2cc(C(=O)/C=C/c3cc[n+](Cc4c(F)cccc4[N+](=O)[O-])cc3)c(=O)oc12.[Cl-] | < 150 | 2.1 | > 25 µg/mL | 685 nM | 330 nM
COc1cccc2cc(C(=O)/C=C/c3cc[n+](Cc4ccc(Cl)c(Cl)c4)cc3)c(=O)oc12.[Cl-] | < 150 | 13.6 | > 25 µg/mL | 5790 nM | 440 nM
O=C(/C=C/c1cc[n+](Cc2ccccc2F)cc1)c1cc2ccccc2oc1=O.[Cl-] | < 150 | 1.57 | > 25 µg/mL | 848 nM | 540 nM
O=C(/C=C/c1cc[n+](Cc2ccccc2F)cc1)c1cc2cc(Br)ccc2oc1=O.[Cl-] | < 150 | 4440 | > 25 µg/mL | 489 nM | 0.11 nM
COc1cccc2cc(C(=O)/C=C/c3cc[n+](Cc4ccc(F)cc4)cc3)c(=O)oc12.[Cl-] | < 150 | 1.97 | > 25 µg/mL | 931 nM | 472 nM
COc1cccc2cc(C(=O)/C=C/c3cc[n+](Cc4ccc(C)cc4)cc3)c(=O)oc12.[Cl-] | < 150 | 7.4 | > 25 µg/mL | 27000 nM | 3650 nM
COc1cccc2cc(C(=O)/C=C/c3cc[n+](Cc4ccccc4Cl)cc3)c(=O)oc12.[Cl-] | < 150 | 272 | > 25 µg/mL | 125 nM | 0.46 nM
COc1cccc2cc(C(=O)/C=C/c3cc[n+](Cc4cccc(C#N)c4)cc3)c(=O)oc12.[Br-] | < 150 | 13.1 | > 25 µg/mL | 1000 nM | 76 nM
COc1cccc2cc(C(=O)/C=C/c3cc[n+](Cc4ccccc4)cc3)c(=O)oc12.[Cl-] | < 150 |  | > 25 µg/mL |  | 
COc1cccc2cc(C(=O)/C=C/c3cc[n+](Cc4ccccc4C)cc3)c(=O)oc12.[Cl-] | < 150 | 2140 | > 25 µg/mL | 342 nM | 0.16 nM
COc1cccc2cc(C(=O)/C=C/c3cc[n+](Cc4ccccc4F)cc3)c(=O)oc12.[Br-] | < 150 | 12.6 | > 25 µg/mL | 329 nM | 26 nM
COc1cccc2cc(C(=O)/C=C/c3cc[n+](Cc4ccc(CCl)cc4)cc3)c(=O)oc12.[Cl-] | < 150 | 9.4 | > 25 µg/mL | 15100 nM | 1600 nM
COc1cccc2cc(C(=O)/C=C/c3cc[n+](Cc4cccc(Cl)c4)cc3)c(=O)oc12.[Cl-] | < 150 | 6.5 | > 25 µg/mL | 560 nM | 86 nM
